# Screens as filed in PubChem.
# TRPC4 agonist: activators of mouse TRPC4 channel; 0.49% of 310,000 active; Q9QUQ5; B-score at 10 µM; AID 2237; HEK293 TRPC4beta/mu-opioid, Fluo4 calcium fluorescence; active compounds read high;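 active = B-score above 5 SD of library B-scores, and initial fluorescence ratio not above library mean plus 5 SD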;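 also: positive B-score marks a calcium rise read as TRPC4 activation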
#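 Assay system: HEK293 stable line with TRPC4beta plus mu-opioid receptor. Times: dye 45 min RT, read 110 s. Measured by: kinetic Fluo4 calcium fluorescence. Measure: B score of integrated ratio. Controls: assay buffer as low control, maximal DAMGO as high control.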
# TRPC4 potent: allosteric potentiators of mouse TRPC4 channel; HEK293 TRPC4beta/mu-opioid, DAMGO EC20, Fluo-4 Ca2+ flux; active compounds read high; B-score at 10 µM; 0.42% of 310,000 active; AID 2227;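 active = B-score of calcium response area above 5 SD of library B-scores, with initial fluorescence ratio within 5 SD of library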;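 also: B-score of integrated fluorescence ratio over time as area under calcium response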
# TRPC6 activator: activators of mouse TRPC6 channel; Q61143; HEK293-TRPC6 membrane potential dye fluorescence; active compounds read high; B-score at 10 µM; 0.13% of 310,000 active;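 active = B-score of the integrated fluorescence ratio above library mean plus 3 SD, and starting fluorescence ratio within library mean plus 5 SD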;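 also: higher score means more depolarization so channel activation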
# Target sequence (Q61143 whole entry, looked up): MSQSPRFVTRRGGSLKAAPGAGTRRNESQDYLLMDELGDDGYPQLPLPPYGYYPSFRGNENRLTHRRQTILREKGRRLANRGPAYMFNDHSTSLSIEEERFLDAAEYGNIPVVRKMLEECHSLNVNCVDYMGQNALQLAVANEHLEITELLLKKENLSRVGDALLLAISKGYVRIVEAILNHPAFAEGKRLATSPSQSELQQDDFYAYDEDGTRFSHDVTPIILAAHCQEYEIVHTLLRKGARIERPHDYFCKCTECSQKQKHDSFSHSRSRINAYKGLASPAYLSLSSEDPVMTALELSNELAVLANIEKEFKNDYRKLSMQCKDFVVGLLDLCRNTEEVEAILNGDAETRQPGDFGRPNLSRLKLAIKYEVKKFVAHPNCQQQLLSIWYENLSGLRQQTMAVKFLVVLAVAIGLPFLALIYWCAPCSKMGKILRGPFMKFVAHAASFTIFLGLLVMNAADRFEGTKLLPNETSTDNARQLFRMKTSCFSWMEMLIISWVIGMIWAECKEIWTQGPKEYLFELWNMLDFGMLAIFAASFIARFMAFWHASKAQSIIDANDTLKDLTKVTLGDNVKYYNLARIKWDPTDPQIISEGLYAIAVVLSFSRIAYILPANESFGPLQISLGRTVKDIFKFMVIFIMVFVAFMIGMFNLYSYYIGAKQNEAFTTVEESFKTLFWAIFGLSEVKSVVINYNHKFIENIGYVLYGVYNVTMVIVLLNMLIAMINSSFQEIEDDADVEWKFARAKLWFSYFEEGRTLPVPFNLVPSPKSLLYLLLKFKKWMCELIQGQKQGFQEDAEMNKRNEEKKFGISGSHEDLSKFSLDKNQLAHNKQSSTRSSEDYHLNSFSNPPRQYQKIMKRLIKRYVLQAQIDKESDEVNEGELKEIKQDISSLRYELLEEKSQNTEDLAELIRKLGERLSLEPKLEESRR
# TRPC6 inh: mouse TRPC6 channel inhibition; HEK293-TRPC6, membrane potential dye, ACh-evoked depolarization; active compounds read low; B-score at 10 µM; 1.1% of 310,000 active; AID 2553; Q61143;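 active = B-score under library mean minus 3 SD, initial fluorescence not abnormally high, positive integrated signal ratio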;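 also: B-score derived from integrated fluorescence ratio over the kinetic read; more negative B-score means stronger inhibition of depolarization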
# TRPC4 inh: blocks the mouse TRPC4 cation channel. Q9QUQ5. HEK293 TRPC4beta/mu-opioid, DAMGO-evoked Fluo4 calcium flux; active compounds read low. B-score at 10 µM. 0.39% of 300,000 active. AID 2247;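 active = B-score over 3 SD under the library average, no early fluorescence shift, positive overall ratio signal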
#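 Material: HEK293 cells with stable TRPC4beta plus mu-opioid receptor expression / Probe or stimulus: DAMGO in two steps, submaximal then maximal / Compound: single concentration per test compound / Technique: kinetic Fluo4 fluorescence imaging of calcium influx / Read-out: per-well B score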
# * marks the source's active call; other numbers are inactive results; i = inactive. Hits are enriched below; roughly 2.3% of the tested compounds scored in any of these assays.
SMILES,TRPC4 agonist,TRPC4 potent,TRPC6 activator,TRPC6 inh,TRPC4 inh
Cc1ccc(NS(=O)(=O)c2cc(C(=O)NCc3ccccn3)ccc2Cl)cc1C,i,11*,i,i,i
O=C(CN1CCCN(S(=O)(=O)c2ccc(F)cc2)CC1)Nc1ccccc1Br,i,i,i,i,-6*
COc1ccc(S(=O)(=O)N2CCN(C(=O)CNC(=O)c3ccc4c(c3)OCO4)CC2)cc1,i,i,i,i,i
CN1CCN(c2ccc(NC(=O)COc3cccc4ccccc34)cc2)CC1,177*,i,i,i,i
O=C(NC1CCCCC1)N1CCN(c2ccccc2)CC1,i,i,i,i,i
COc1ccc(Oc2nc(-c3ccccn3)ncc2OC)cc1,i,i,i,i,i
CCCn1c2ccc(F)cc2c2nnc(NN)nc21,i,11*,i,i,i
Cc1nnc(SC(C)C#N)n1-c1ccccc1 (stereo not given),i,i,i,i,i
Cc1cc(C)cc(NC(=O)c2nnn(Cc3cc(C)ccc3C)c2N)c1,i,17*,i,i,i
CCCN(CCC)CCCNC(=O)CS(=O)Cc1nc(-c2ccc(OC)c(OC)c2)oc1C (stereo not given),64*,i,i,i,i
O=S(=O)(c1ccccc1)N1CCN(c2ccnc3cc(Cl)ccc23)CC1,i,13*,i,i,i
CC1CC(C)CN(CCCNC(=O)CCC(=O)N2CCOc3ccccc32)C1 (stereo not given),73*,i,i,i,i
CCCCCCCn1c2c(c(=N)c3c1CCC3)CCCC2,i,i,i,-6*,i
CCCCc1nnc(NC(=O)C2CCN(c3ncnc4sc(C)c(C)c34)CC2)s1,i,93*,i,i,i
COc1cc(C(=O)N2CCCCCCC2)ccc1OC1CCN(C(C)=O)CC1,i,i,i,i,i
CC(C)(C)c1csc(NC(=O)Cc2cccs2)n1,i,69*,i,i,i
Cc1ccc(NC2=Nc3ccccc3CC2)cc1,54*,i,i,i,i
CC(C)c1ccc(NC(=O)N(CCc2nc3ccccc3[nH]2)C2CCCC2)cc1,75*,i,i,i,-7*
N=c1c(C(=O)NCC2CCCO2)cc2c(=O)n3ccccc3nc2n1Cc1ccc(Cl)cc1 (stereo not given),i,29*,i,i,i
CCOC(=O)C1(CCc2ccccc2)CCN(Cc2c(O)cccc2OC)CC1,79*,i,i,i,i
O=C(/C=C/c1ccc(F)cc1)NC(=S)N1CCN(Cc2ccccc2)CC1,i,i,i,i,i
COc1ccc(-c2nn(-c3ccccc3C)cc2CNC(C)c2cn(C)nc2C)cc1F (stereo not given),118*,i,i,i,i
Cc1ccc(Cn2c(=O)cc(C(=O)O)c3ccccc32)cc1,i,i,i,i,i
NC(=O)C1CCN(C(=O)CCSCc2ccccc2)CC1,i,i,i,i,i
CN(C)C(CNC(=O)c1ccc(Br)cc1)c1ccco1 (stereo not given),63*,i,i,i,i
SMILES,TRPC4 agonist,TRPC4 potent,TRPC6 activator,TRPC6 inh,TRPC4 inh
CCOc1ccc(NC(=S)NC(=O)c2cncc(Br)c2)cc1,i,i,i,i,i
O=C(NCCCO)C(=O)NCc1ccncc1,i,i,i,i,i
O=C(OCCN1CCCCC1)c1ccccc1Br,i,i,i,i,i
CCN1C(=O)[C@H]2[C@@H](c3ccc(-c4ccc(C(C)=O)cc4)cc3)N3CCCC[C@@]3(C(=O)OC)[C@H]2C1=O,i,i,i,i,i
CCCCNC(=S)NNC(=O)c1ccco1,i,i,i,i,i
Cc1csc2c(N3CCN(C(=O)Nc4ccc(Cl)c(Cl)c4)CC3)ncnc12,91*,i,i,i,i
COc1cc2[nH]c(C(=O)Nc3ccc(F)cc3)cc2c(OC)c1OC,i,i,i,i,i
c1ccc(CCNc2ncnc3sccc23)nc1,51*,i,i,i,i
CCC(C)C(NC(=O)OCc1ccccc1)C(=O)NCC(c1ccccc1)N(C)C (stereo not given),i,i,i,i,-5*
O=C(Nc1cc(Cl)cc(Cl)c1)c1cnn2cccnc12,i,i,i,i,i
O=C(N/N=C\c1ccc[nH]1)C1COc2ccccc2O1 (stereo not given),51*,i,i,i,i
N#Cc1ncc(-c2ccc3c(c2)OCCOCCOCCOCCOCCO3)nc1C#N,i,i,i,i,-6*
Cc1cc(N)n(-c2ccccn2)n1,i,i,i,i,i
COc1ccccc1CC(=O)NC1CCCCCC1,i,i,i,i,i
COc1ccc(-c2cn(-c3ccc(Cl)cc3)c3[n+]2CCCCC3)cc1,i,i,i,i,i
O=C1C(Cl)=C(Nc2cccc(O)c2)C(=O)N1Cc1ccccc1,i,74*,i,i,i
O=c1nc(-c2ccccc2)cc(-c2ccccc2)[nH]1,i,i,i,i,i
O=C(CCN1c2ccccc2Sc2ccccc21)OCc1nnc(-c2ccccc2)o1,i,12*,i,i,i
COc1ccccc1C(=O)NNC1=C(C(=O)C(F)(F)F)CCC1,93*,i,i,i,i
CCC1CCCCN1Cc1nc2c(c(=O)n(C)c(=O)n2C)n1CCCc1ccccc1 (stereo not given),i,i,i,i,i
CCn1cc(CN2CCC(n3nccc3NC(=O)Cc3ccccc3)CC2)cn1,i,i,i,i,i
COc1ccccc1N1CCN(S(=O)(=O)c2c(C(=O)N3CCOCC3)c(C)n(C)c2C)CC1,i,i,i,i,i
Cc1cc(NCc2ccccc2)nc2ccccc12,51*,i,i,i,-7*
CC(C)(C)c1ccc(OCCCn2ccnc2)cc1,i,i,i,i,i
O/N=C/c1ccccc1Oc1ccc(Cl)cc1,i,i,i,i,-6*
